Reference: ChEMBL document CHEMBL5634116, “Strategies for developing retinoic acid receptor alpha-selective antagonists as novel agents for male contraception” (Eur J Med Chem, 2023)
In brackets after ≈: the same amount, converted by molar mass. Activity calls are given as the source filed them. No cut-off for these calls is given here.

How the values were obtained:
Mus musculus [1] = test: Effect on spermatogenesis in CD-1 mouse assessed as reduction in sperm count administered as Carbitol formulation at 10 mg/kg/day, po for 28 days consecutively measured on day 1 post-cessation of drug treatment by hemocytometry relative to control; type: functional; set-up: scale not given: the % may be the effect or the level left; details: time 29 day
Mus musculus [2] = test: Effect on spermatogenesis in CD-1 mouse assessed as sperm count at 5 mg/kg/day, po for 7 days measured after 4 weeks post-cessation of drug treatment by hemocytometry; type: functional; details: time 5 weeks
Mus musculus [3] = test: Effect on spermatogenesis in CD-1 mouse assessed as sperm count at 10 mg/kg/day, po for 2 weeks measured after 4 weeks post-cessation of drug treatment by hemocytometry (reference value: 50.30 +/- 5.90 x 10^6No_unit); type: functional; details: time 6 weeks
[4] = Solubility of compound in PBS at pH 7.4; type: physicochemical; details: buffer
Procedure, shortened: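 Solubility measured in PBS, pH 7.4.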

[5] = Drug uptake in CD-1 mouse plasma at 10 mg/kg, po measured for 30 mins by LC-MS/MS analysis; type: ADME, organism-based; details: in vivo, 0.5 h
Procedure, shortened: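 Male CD-1 mice, 6-8 weeks, single oral dose 10 mg/kg in 80% Carbitol/20% saline (1.75 mg/ml). Sets of 3 mice bled and euthanized at 5, 15, 30 min to 24 h; plasma frozen ≤ −20 °C, acetonitrile-precipitated with internal standard, analysed by isocratic LC-MS/MS against calibration standards. Mean ± S.D. of 3 animals.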

[6] = biological target: T1, Retinoic acid receptor gamma (Homo sapiens, UniProt P13631); test: Agonist activity at recombinant human RAR-gamma expressed in mammalian cells by luciferase reporter gene based transactivation assay; type: cell-based
T1 sequence (P13631 whole entry): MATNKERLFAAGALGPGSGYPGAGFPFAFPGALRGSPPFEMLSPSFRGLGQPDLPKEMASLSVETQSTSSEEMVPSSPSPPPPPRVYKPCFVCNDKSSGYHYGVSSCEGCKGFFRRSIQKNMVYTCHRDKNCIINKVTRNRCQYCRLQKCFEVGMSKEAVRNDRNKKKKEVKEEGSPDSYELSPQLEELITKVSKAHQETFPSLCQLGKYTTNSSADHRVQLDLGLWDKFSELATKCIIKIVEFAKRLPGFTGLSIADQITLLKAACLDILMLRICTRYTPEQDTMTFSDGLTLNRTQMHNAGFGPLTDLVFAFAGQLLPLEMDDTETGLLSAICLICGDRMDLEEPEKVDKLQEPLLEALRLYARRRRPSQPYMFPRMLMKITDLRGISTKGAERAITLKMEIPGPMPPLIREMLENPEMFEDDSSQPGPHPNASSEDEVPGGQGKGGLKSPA
Procedure, shortened: (§1)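 Human RAR-subtype luciferase reporter cells (RARE-driven). Compounds in DMSO (final 0.4%) tested as 8-point dose response in triplicate. Incubated overnight at 37 °C in 5% CO2, then detection reagent 30 min at r.t. and luminescence measured. EC50 by four-parameter logistic fit, mean ± SEM from geometric mean of log EC50 across independent experiments.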

[7] = Metabolic stability in CD-1 mouse intestinal microsomes assessed as compound remaining at 2 x 10^-6 M in presence of NADPH measured for 60 mins; type: ADME, Intestine, Microsome; details: dose 2 10^-6M, read-out: Stability
Procedure, shortened: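 Male CD-1 mouse intestinal microsomes with NADPH, compound at 2.0 ×10−6 M, 60 min; percent parent remaining.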

Mus musculus [8] = test: Effect on spermatogenesis in CD-1 mouse assessed as spermatids in abnormal stage IX tubules at 5 mg/kg/day, po for 7 days measured after 4 weeks post-cessation of drug treatment by hematoxylin counter-staining based analysis; type: functional, organism-based; details: time 5.0 weeks
Mus musculus [9] = test: Effect on spermatogenesis in CD-1 mouse assessed as abnormality in spermatid translocation at 5 mg/kg/day, po for 7 days measured after 4 weeks post-cessation of drug treatment by hematoxylin counter-staining based analysis; type: functional, organism-based; details: time 5.0 weeks
[10] = Metabolic stability in CD-1 mouse liver microsomes assessed as compound remaining in presence of NADPH measured for 60 mins at 10^-6 M; type: ADME, Microsome; details: dose 1 10^-6M, read-out: Stability
Mus musculus [11] = test: Effect on fertility in CD-1 mouse assessed as size of embryonic litters formed post-cessation of drug treatment at 5 mg/kg/day, po for 7 days followed by drug cessation and initiation of mating for 2 weeks; type: functional; details: time 3 weeks
Mus musculus [12] = test: Effect on spermatogenesis in CD-1 mouse assessed as abnormal stage IX tubules at 10 mg/kg/day, po for 2 weeks measured measured after 4 weeks post-cessation of drug treatment by hematoxylin counter-staining based analysis; type: functional, organism-based; details: time 6.0 weeks
Procedure, shortened: (§2)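 CD1 males given 10 mg/kg/day orally for 2 weeks dissolved in 20% aqueous Kollisolv (n = 10 per time point); vehicle-only controls n = 5. Testes collected one day or 4 weeks after cessation, fixed in 4% paraformaldehyde or Bouin's, paraffin-embedded, PAS-stained with hematoxylin counterstain and tubules staged by bright-field microscopy.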

Mus musculus [13] = test: Effect on spermatogenesis in CD-1 mouse assessed as abnormality in spermatid translocation at 10 mg/kg/day, po for 2 weeks measured measured after 4 weeks post-cessation of drug treatment by hematoxylin counter-staining based analysis; type: functional, organism-based; details: time 6.0 weeks; procedure, shortened: as §2
Mus musculus [14] = test: Effect on spermatogenesis in CD-1 mouse assessed as testicular weight at 5 mg/kg/day, po for 7 days measured on day 1 post-cessation of drug treatment (reference value: 0.12 +/- 0.01 g); type: functional; details: time 8 day
[15] = biological target: T1, Retinoic acid receptor gamma; test: Antagonist activity at recombinant human RAR-gamma expressed in mammalian cells in presence of ATRA by luciferase reporter gene based transactivation assay; type: cell-based
Procedure, shortened: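 Compounds 8-point dose response in triplicate, DMSO final 0.4%; overnight at 37 °C, 5% CO2; luminescence after 30 min detection reagent. IC50 by four-parameter logistic fit; agonist-free wells set background.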

Mus musculus [16] = test: Effect on spermatogenesis in CD-1 mouse assessed as sperm count at 5 mg/kg/day, po for 7 days measured on day 1 post-cessation of drug treatment by hemocytometry (reference value: 55.50 +/- 8.18 x 10^6No_unit); type: functional; details: time 8 day
[17] = biological target: T2, Retinoic acid receptor beta (Homo sapiens, UniProt P10826); test: Antagonist activity at recombinant human RAR-beta expressed in mammalian cells in presence of ATRA by luciferase reporter gene based transactivation assay; type: cell-based
T2 sequence (P10826 whole entry): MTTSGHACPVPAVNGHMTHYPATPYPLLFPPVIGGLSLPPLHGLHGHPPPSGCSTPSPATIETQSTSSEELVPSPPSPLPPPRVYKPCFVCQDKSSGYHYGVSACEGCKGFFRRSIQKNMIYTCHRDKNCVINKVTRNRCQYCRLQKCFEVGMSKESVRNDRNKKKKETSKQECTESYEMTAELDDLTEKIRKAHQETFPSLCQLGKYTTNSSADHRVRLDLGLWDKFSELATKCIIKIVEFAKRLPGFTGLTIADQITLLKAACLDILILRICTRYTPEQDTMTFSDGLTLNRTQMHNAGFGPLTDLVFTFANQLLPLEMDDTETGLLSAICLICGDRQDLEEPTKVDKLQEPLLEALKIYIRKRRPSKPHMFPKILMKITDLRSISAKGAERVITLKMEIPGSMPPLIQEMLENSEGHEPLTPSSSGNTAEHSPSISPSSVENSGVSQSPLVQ

[18] = biological target: T2, Retinoic acid receptor beta; test: Agonist activity at recombinant human RAR-beta expressed in mammalian cells by luciferase reporter gene based transactivation assay; type: cell-based; procedure, shortened: as §1

solubility [4]: 4.2 µM (≈ 1.74 µg/mL) | Drug uptake [5]: Active | EC50 [6]: 520 nM | remaining at 1 h, 2 µM [7]: 100% | remaining at 1 h, 1 µM [10]: 100% | IC50 [15]: 310 nM | IC50 [17]: > 3300 nM | EC50 [18]: 75 nM
SMILES: Cc1ccc(C2=CC(C)(C)Oc3ccc(C(=O)Nc4ccc(C(=O)O)cc4)cc32)cc1
Activity (Mus musculus [1]): ~73% | Activity (Mus musculus [2]): 54.9 10^6No_unit | Activity (Mus musculus [3]): 44.75 10^6No_unit | Activity (Mus musculus [8]): inactive | Activity (Mus musculus [9]): inactive | Activity (Mus musculus [11]): 12.15 | Activity (Mus musculus [12]): inactive | Activity (Mus musculus [13]): inactive | Activity (Mus musculus [14]): 0.11 g | Activity (Mus musculus [16]): 24.5 10^6No_unit
